Source: PubChem BioAssay (Broad Institute)
Tcruzi prolif = inhibitors of T. cruzi proliferation; T. cruzi beta-gal in NIH3T3, GalScreen luminescence, 90 h; inhibition, % at 8.34 µM; hit rate 5.9% among 77,000;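 active = mean inhibition above about 93%, with at least 55% of replicates each passing it, limit read from the data, passing the limit was not always enough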
Pf Dd2 growth = blocks growth of Plasmodium falciparum Dd2 parasites; AID 1159554; hit rate 2.3% among 94,000; P. falciparum Dd2 growth, SYBR Green, 72 h; hits give low values; activity change, % at 10 µM; in the data active = activity change below about -80%
IDH1 R132H inh = IDH1 R132H (human) inhibition; AID 624101; hit rate 0.18% among 70,000; O75874; IDH1 R132H reductase, diaphorase/resazurin fluorescence, 60 min; inhibition, % at 10 µM; in the data active = inhibition above about 34%;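 also: 0% = DMSO and 100% = no enzyme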
GASC1 inh = inhibitors of human demethylase GASC-1 KDM4C; Q9H3R0; GST-KDM4C 2-372, H3K9me3 peptide, LANCE TR-FRET; inhibition, % at 12.5 µM; hit rate 0.15% among 96,000; AID 720574;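 active = mean replicate inhibition above about 25%, with at least 55% of replicates also reaching it, limit read from the data, passing the limit was not always enough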
Target sequence (Q9H3R0 2-372 limits assumed): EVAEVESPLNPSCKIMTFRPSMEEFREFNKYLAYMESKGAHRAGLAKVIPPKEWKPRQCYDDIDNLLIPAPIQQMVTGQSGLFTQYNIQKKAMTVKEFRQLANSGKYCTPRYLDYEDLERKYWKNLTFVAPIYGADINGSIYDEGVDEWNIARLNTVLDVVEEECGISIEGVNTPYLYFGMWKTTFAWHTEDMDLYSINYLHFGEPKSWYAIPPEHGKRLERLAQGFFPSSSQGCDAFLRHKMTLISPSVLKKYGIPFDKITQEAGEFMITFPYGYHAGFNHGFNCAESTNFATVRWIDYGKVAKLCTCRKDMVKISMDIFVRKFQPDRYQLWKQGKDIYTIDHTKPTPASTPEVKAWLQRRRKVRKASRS
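reagent = H3K9me3 peptide substrate, Fe(II), 2-oxoglutarate | system = GST-tagged GASC-1 (JMJD2C) catalytic fragment, aa 2-372 | amount = enzyme final amount 10 nM | read-out = Fall in 671/618 emission ratio as inhibition | medium = HEPES buffer, pH 7.5, plus ascorbate | schedule = 30 min reaction, 60 min detection, RT | measured by = LANCE TR-FRET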
An asterisk follows results filed as active; ! = not active in a repeat. An excerpt weighted towards active compounds, which were near 5.9% of everything screened.

`OC[C@@H]1Nc2ccc(-c3cccc(F)c3)cc2[C@@H]2[C@H]1CCN2Cc1ccncc1` gave Pf Dd2 growth -92* and GASC1 inh 5.
Screening COc1ccccc1C#Cc1ccc2c(c1)[C@H]1NCC[C@H]1[C@@H](CO)N2 returned Pf Dd2 growth -87* and GASC1 inh -2.
For C[C@@H]1CCCCO[C@H](CN(C)Cc2ccc(C(F)(F)F)cc2)[C@H](C)CN([C@@H](C)CO)C(=O)c2cc(NC(=O)c3ccccc3)ccc2O1 the results were Tcruzi prolif 67, Pf Dd2 growth -85* and GASC1 inh -2.
Screening COc1ccc(CN(C)C[C@H]2Oc3ccc(NS(=O)(=O)c4cccs4)cc3C(=O)N([C@@H](C)CO)C[C@@H]2C)cc1 returned Tcruzi prolif -55, Pf Dd2 growth -6, IDH1 R132H inh -1 and GASC1 inh 0.
`C[C@H](CO)N1C[C@H](C)[C@@H](CN(C)Cc2cccnc2)Oc2cc(/C=C/c3ccccc3)ccc2S1(=O)=O` gave Pf Dd2 growth -89* and GASC1 inh 9.
C[C@@H]1CCCCO[C@@H](CN(C)C(=O)Nc2ccc3c(c2)OCO3)[C@H](C)CN([C@@H](C)CO)C(=O)c2cc(NS(=O)(=O)c3ccccc3)ccc2O1 was read as Tcruzi prolif 50, Pf Dd2 growth -1 and GASC1 inh 1.
C[C@H](CO)N1C[C@H](C)[C@@H](CN(C)Cc2ccc(Oc3ccccc3)cc2)OCc2ccccc2-c2c(n(C)c3ccccc23)C1=O was read as Pf Dd2 growth -91* and GASC1 inh 0.
`CCCNC(=O)Nc1ccc2c(c1)C(=O)N(C)[C@H]1CC[C@@H](CC(=O)NCC3CCCCC3)O[C@@H]1CO2` gave Tcruzi prolif 5, Pf Dd2 growth -4 and GASC1 inh 1.
For Cc1ccc(S(=O)(=O)N(C)C[C@@H]2Oc3c(NC(=O)CCCCCC(=O)Nc4ccccc4N)cccc3C(=O)N([C@H](C)CO)C[C@H]2C)cc1 the results were Pf Dd2 growth -61 and GASC1 inh 17.
`COc1ccc(S(=O)(=O)N(C)C[C@H]2OCCCC[C@H](C)Oc3ccc(NS(=O)(=O)c4ccc(C)cc4)cc3C(=O)N([C@@H](C)CO)C[C@H]2C)cc1` gave Tcruzi prolif 82, Pf Dd2 growth -82*, IDH1 R132H inh 3 and GASC1 inh -4.
Screening C[C@H](CO)N1C[C@H](C)[C@@H](CN(C)Cc2ccc(-c3ccccc3)cc2)OCc2ccccc2-c2c(n(C)c3ccccc23)C1=O returned Pf Dd2 growth -92* and GASC1 inh -3.
For CCOc1ccc2nc(SCC(=O)Nc3c(C)n(C)n(-c4ccccc4)c3=O)sc2c1 the results were IDH1 R132H inh 0.
Screening Cc1cccc(-c2ccc([C@H]3[C@H]4CN(S(=O)(=O)c5cccc(C)c5)CCCCN4[C@H]3CO)cc2)c1 returned Tcruzi prolif 64, Pf Dd2 growth -86* and GASC1 inh 0.
Screening COC(=O)C[C@H]1C[C@H]2c3cc(N(C)C)ccc3O[C@H]2[C@@H](CO)O1 returned Tcruzi prolif -38, Pf Dd2 growth -1, IDH1 R132H inh -11 and GASC1 inh 36*.
Screening COCC(=O)N1CC[C@@H]2[C@H]1c1cc(-c3ccc(F)cc3)ccc1N(C)[C@@H]2CO returned Tcruzi prolif 106, Pf Dd2 growth 15 and GASC1 inh 4.
Screening COc1ccc(NC(=O)Nc2ccc3c(c2)C(=O)N([C@@H](C)CO)C[C@H](C)[C@H](CN(C)Cc2ccccc2)OCCCC[C@H](C)O3)cc1 returned Tcruzi prolif 90, Pf Dd2 growth -53 and GASC1 inh 0.
COc1ccc2c3c([nH]c2c1)[C@@H](CO)N(Cc1ccccc1F)CC31CCN(C(=O)C2CCC2)CC1 was read as Pf Dd2 growth -75 and GASC1 inh -1.
Screening C[C@@H]1CCCCO[C@@H](CN(C)Cc2ccc(C(F)(F)F)cc2)[C@H](C)CN([C@@H](C)CO)C(=O)c2cc(NC(=O)Cc3ccccc3)ccc2O1 returned Tcruzi prolif -11, Pf Dd2 growth -86*, IDH1 R132H inh 1 and GASC1 inh 0.
For COc1ccc2c3c([nH]c2c1)[C@H](CO)N(Cc1ccccc1F)CC31CN(C(=O)C2CCCC2)C1 the results were Pf Dd2 growth -87* and GASC1 inh -1.
